A selection: hits, their analogues and other compounds. The true share with any hit is near 4.1%.
KCNK3 block: human KCNK3 channel inhibitors, primary screen, CHO cells, FluxOR thallium flux, B-score. 0.84% of 340,000 active. FluxOR fluorescence; stronger effect = lower value. B-score at 10 µM. AID 602410, 2012. Potassium channel subfamily K member 3 (Homo sapiens), O14649;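 active = B-score under library mean minus 4 SD, starting fluorescence ratio at most library mean plus 5 SD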;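 also: more negative B-score means stronger inhibition of thallium flux through KCNK3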
Target sequence (O14649 whole entry, looked up): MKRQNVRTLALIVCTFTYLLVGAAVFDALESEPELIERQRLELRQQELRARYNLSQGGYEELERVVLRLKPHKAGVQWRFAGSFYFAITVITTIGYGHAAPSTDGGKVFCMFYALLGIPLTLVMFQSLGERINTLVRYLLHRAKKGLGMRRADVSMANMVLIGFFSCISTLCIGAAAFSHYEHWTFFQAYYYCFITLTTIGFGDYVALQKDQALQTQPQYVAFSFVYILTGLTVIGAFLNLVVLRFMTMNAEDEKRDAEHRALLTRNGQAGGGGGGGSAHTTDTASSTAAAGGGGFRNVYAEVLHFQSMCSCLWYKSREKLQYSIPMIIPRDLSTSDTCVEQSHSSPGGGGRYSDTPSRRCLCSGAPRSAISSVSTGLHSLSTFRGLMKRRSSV
KCNK9 block: KCNK9 potassium channel inhibitors, primary screen, HEK293 cells, thallium flux; FluxOR thallium flux fluorescence; stronger effect = lower value; B-score at 10 µM; 1.2% of 310,000 active; AID 488922, 2010;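 active = ratio B-score over 3 SD below the library mean, with starting fluorescence within 5 SD of its mean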;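 also: negative B-score means less thallium flux so channel inhibition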
Cl transport mod: KCC2 cotransporter modulators, thallium flux, primary screen, cell-based, HEK293 KCC2, FluoZin-2 fluorescence, MLSMR | B-score of Tl+ flux slope (higher = more flux/activation; lower = inhibition) at 10 µM | Solute carrier family 12 member 5 (Homo sapiens), Q9H2X9 | 2.2% of 190,000 active | AID 1456, 2008 | KCC2 cells, thallium flux FluoZin-2 fluorescence;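 active = thallium flux slope and its plate-corrected score both differing from the plate sample mean at a set confidence after two filtering rounds, in either direction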;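 also: slope of fluorescence scaled to starting intensity during 10 to 20 s after thallium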
KCNQ1 pot: potentiators or activators of KCNQ1 channel, primary screen, cell-based, thallium flux, high-throughput. CHO-K1 KCNQ1, thallium flux FluxOR fluorescence; stronger effect = higher value. B-score at 10 µM. 0.35% of 310,000 active;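 active = fluorescence ratio B-score, a plate-corrected score, at least three library SD, with initial intensity B-score within 5 SD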
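Schedule – 37 °C overnight plating, 90-min dark dye load, 20-min compound pretreatment · System – stable KCNQ1 CHO-K1 line · Probe or stimulus – thallium- and potassium-containing depolarizing buffer · Measured by – kinetic FluxOR fluorescence, 10 s baseline plus 110 s post-stimulus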
hERG protect: hERG rescue from dofetilide block, primary screen, cell-based, CHO-hERG, FluxOR thallium flux, dofetilide IC70. Voltage-gated inwardly rectifying potassium channel KCNH2 (Homo sapiens), Q12809. dofetilide IC70 present. activation (rescue from dofetilide block), less the hit threshold, % at 10 µM. 0.51% of 310,000 active;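 active = activation above the mean of controls blocked by dofetilide plus 5 SD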;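 also: thallium influx through hERG after potassium depolarization seen as dye fluorescence rise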
KCNQ1 block: inhibitors of human KCNQ1 channel, primary screen, cell-based, thallium flux, high-throughput; Potassium voltage-gated channel subfamily KQT member 1 (Homo sapiens), P51787; CHO-K1 KCNQ1, FluxOR thallium flux fluorescence; stronger effect = higher value; B-score at 10 µM; 1.3% of 310,000 active; AID 2642, 2010;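 active = compounds whose thallium flux B-score, printed positive for inhibition, exceeds three library SD while starting fluorescence stays within three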;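 also: channel opened by potassium depolarization with thallium stimulus after 20 min compound exposure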
* hit, by the source's call; i = inactive; · = no result shown.

SMILES | KCNK3 block | KCNK9 block | Cl transport mod | KCNQ1 pot | hERG protect | KCNQ1 block
COc1ccc(C(=O)COC(=O)c2ccccc2NS(=O)(=O)c2ccc(O)c([N+](=O)[O-])c2)cc1 | i | i | -4.2 | i | -17 | 9*
CCN(CC)c1ccc2cc(-c3nc4ccccc4[nH]3)c(=O)oc2c1 | i | i | · | i | -53 | 27*
COc1ccc(NC(=O)c2ccccc2C)c(OC)c1 | i | i | 0.97 | i | -12 | i
CCOC(=O)CSc1nc2c(sc(=S)n2-c2ccc(CC)cc2)c(=O)[nH]1 | i | i | · | i | -14 | 6*
O=C(COC(=O)COc1ccc(Br)cc1)NNC(=O)c1ccccc1 | i | · | · | · | · | ·
CN(C(=O)CSCC(=O)Nc1ccc(Cl)cc1)C1CCCCC1 | i | · | · | · | · | ·
Fc1ccc(NC(=S)N/N=C/c2cccc(Br)c2)c(F)c1 | i | i | 4* | i | -6 | i
O=C(CC(c1ccccc1)c1ccccc1O)NCc1ccccc1Cl (stereo not given) | i | -7.5* | -0.7 | i | -10 | i
N=c1oc2ccc(Cl)cc2cc1C(=O)Nc1ccc(F)cc1 | i | i | · | i | -1 | i
Cc1nn(Cc2cccc(C(=O)NC(C)c3ccc(C(C)(C)C)cc3)c2)c(C)c1[N+](=O)[O-] (stereo not given) | i | i | -0.19 | i | -10 | i
Nc1nc(Cl)nc2ncn(Cc3ccccc3)c12 | i | i | · | i | -12 | i
Cc1ccc2c(c1)c(N=O)c(O)n2Cc1ccc(Cl)cc1 | i | i | 0.026 | i | -8 | i
Cc1ccc(C(=O)Nc2nc3ccc(S(C)(=O)=O)cc3s2)o1 | i | i | 0.22 | i | 38* | i
COc1ccccc1NC(=O)Nc1nnc(C(C)C)s1 | i | i | 0.02 | i | -10 | i
Clc1ccc(Cn2c(-c3cccnc3Cl)nc3ccccc32)cc1 | i | i | 0.23 | i | -13 | i
Cc1ccc(S(=O)(=O)Nc2ccc(O)c3ccccc23)c(C)c1 | i | i | · | i | 9.0* | i
CCCCOc1ccc(C(=O)N/N=C/c2ccc(OCCN3CCCCC3)c(OC)c2)cc1 | i | i | -1.1 | i | -15 | 6*
COc1ccc(-c2nn(-c3ccccc3)cc2/C=C/C(=O)N(C)CC(=O)Nc2cccc(F)c2)cc1OC | -10* | · | · | · | · | ·
Cc1ccc(-c2nc(NCc3ccco3)c3ccccc3n2)cc1 | i | -6.6* | -0.19 | i | -18 | i
O=C(Nc1cccc(-c2nc3ncccc3o2)c1)c1ccccc1 | i | i | -1.5 | i | -33 | i
CCOc1ccc(S(=O)(=O)N2CCOCC2)cc1NC(=O)CN1C(=O)NC(CC)(c2ccccc2)C1=O (stereo not given) | i | i | · | i | -16 | i
Cc1nc2c(C(=O)N3CCN(c4ccccn4)CC3)cnn2c(C)c1Cc1cccc(Cl)c1 | i | i | -1.1 | 7* | -18 | i
CC1(C)C=Cc2c(ccc3c2OC[C@H](c2ccc(O)cc2O)C3)O1 | i | · | · | · | · | ·
CC1=NN(c2ccccc2)C(=O)/C1=C/c1ccc(Cl)cc1 | i | i | · | i | -6 | 8*
N#Cc1ccc(-c2c(-c3ccccc3)ncc3cc(F)ccc23)cc1 | i | · | · | · | · | ·
CCC(C)NC(=O)c1ccccc1NC(=O)/C(=C/c1ccc(OC)cc1)c1ccccc1 (stereo not given) | i | i | -0.79 | i | -14 | 7*
